Format in all cases: functional
For assay [1], the system named is Staphylococcus aureus. Briefly: Antibacterial activity against methicillin-resistant Staphylococcus aureus ATCC 43300 at 10 mg/ml after 24 hrs by disk diffusion method. To be noted: for zone of inhibition at 10000 µg/mL: ATCC 43300, 24 h, read-out: DIZ. A digest of the protocol:
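Disk diffusion. Pure compounds were diluted to 10 mg/mL in DMSO, and 50 μL was loaded onto 6 mm sterile paper disks. Disks were placed on agar seeded with bacterial suspension (0.5 McFarland, (1−2) × 10^8 CFU/mL), with solvent as negative control. Incubation was 37 °C, 24 h, aerobic. Inhibition-zone diameter was measured including the disk. Done in triplicate.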
For orientation: Agar diffusion results depend on both activity and mobility in agar.

For assay [2], the system named is Staphylococcus aureus. Briefly: Antibacterial activity against methicillin-resistant Staphylococcus aureus ATCC 43300 after 24 hrs by microdilution method. To be noted: ATCC 43300, 24 h. The procedure, abridged: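 Broth microdilution in 96-well plates. DMSO stocks (50 mg/mL) were serially diluted in Mueller-Hinton broth to final 2.5 mg/mL–4.9 μg/mL. Inoculum was 0.5 McFarland, (1−2) × 10^8 CFU/mL. Controls were sterility, DMSO/inoculum negative and vancomycin positive. Incubation was 37 °C, 24 h, aerobic. MIC was the lowest concentration with no visible growth. Run twice in triplicate.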
On the technique in general: Dilution methods test growth across graded concentrations, often in twofold steps.

Assay [3] has as its system Staphylococcus aureus. Briefly: Antibacterial activity against methicillin-resistant Staphylococcus aureus ATCC 43300 at 5 ug/disk after 24 hrs by disk diffusion method. The settings on record: ATCC 43300, 24 h, read-out: DIZ.
Assay [4] concerns Staphylococcus aureus. Briefly: Ratio of MIC for methicillin-sensitive Staphylococcus aureus in dark to MIC for methicillin-sensitive Staphylococcus aureus in presence of UVA irradiation.

Each structure is given as a SMILES string. Converted amounts (≈) assume the structure as drawn. The source made the active and inactive calls. The calls are words filed in the database; no cut-off is given here.

Consider `COc1cc(-c2cc(=O)c3c(O)cc(O)cc3o2)ccc1O`, for which, in the assay on Staphylococcus aureus [1], the “diameter of the inhibition zone (DIZ)” value is “inactive”.
In the case of `COC(C)c1cc(O)c(C)c2c1-c1ccc(O)c(C)c1CC2` (racemic), the “diameter of the inhibition zone (DIZ)” value in the assay with Staphylococcus aureus [1] is “inactive”.
Same read-out and setting: the value for `C=C[C@@]1(C)C(=O)C2=C(C[C@H]1O)c1ccc(O)c(C)c1CC2` was “inactive”; that for `C=Cc1c(C)c(O)cc2ccc3c(C)c(O)ccc3c12` was “inactive”.
What is called MIC is the lowest concentration found to suppress growth. Read a high MIC as a less susceptible organism. Take `C=Cc1c(C)c(O)cc2c1-c1ccc(OC)c(CO)c1CC2`: the zone of inhibition at 10000 µg/mL with Staphylococcus aureus [1] turned out to be 7 mm. In the assay on Staphylococcus aureus [2], the MIC is 100 µg/mL (≈ 337 µM).
The corresponding values for `C=Cc1c(C)c(O)cc2c1ccc1c(C)c(O)ccc12` are 10 mm and 25 µg/mL (≈ 94.6 µM).
`CN[C@H](CC(C)C)C(=O)N[C@H]1C(=O)N[C@@H](CC(N)=O)C(=O)N[C@H]2C(=O)N[C@H]3C(=O)N[C@H](C(=O)N[C@H](C(=O)O)c4cc(O)cc(O)c4-c4cc3ccc4O)[C@H](O)c3ccc(c(Cl)c3)Oc3cc2cc(c3O[C@@H]2O[C@H](CO)[C@@H](O)[C@H](O)[C@H]2O[C@H]2C[C@](C)(N)[C@H](O)[C@H](C)O2)Oc2ccc(cc2Cl)[C@H]1O` [VANCOMYCIN]: the zone of inhibition at 5 µg/disc in the assay on Staphylococcus aureus [3] amounted to 15.5 mm.
With `C=Cc1cc2c(cc1C)CCc1c-2ccc(O)c1C`, the “diameter of the inhibition zone (DIZ)” value in the assay with Staphylococcus aureus [1] is “inactive”.
On the same count and under the same terms, as for `C=Cc1cc2c(ccc3c(C)c(O)ccc32)cc1C`, the entry is “inactive”.
As to `C=Cc1c(C)c(O)cc2c1CCc1c-2ccc(O)c1C`, the “diameter of the inhibition zone (DIZ)” value in the assay on Staphylococcus aureus [1] is “inactive”.
On to `C=Cc1cc(O)cc2c1-c1ccc(O)c(C)c1CC2` [EFFUSOL], for which, in the assay on Staphylococcus aureus [4], the Ratio is 16.
`Cc1cc2ccc3c(C)c(O)ccc3c2cc1[C@@H]1CC=Cc2c3c(c(C)c(O)c21)CCc1c-3ccc(O)c1C`: the “diameter of the inhibition zone (DIZ)” value in the assay on Staphylococcus aureus [1] was “inactive”.
As for `C=CC1=C(C)C(=O)C=C2c3ccc(O)c(C)c3CC[C@]21O`, the zone of inhibition at 10000 µg/mL in the assay on Staphylococcus aureus [1] came out at 12 mm. Besides, the MIC against Staphylococcus aureus [2] turned out to be 12.5 µg/mL (≈ 44.3 µM).
Take `C=Cc1c(C)c(O)cc2c1-c1ccc(O)c(C)c1CC2`: the zone of inhibition at 10000 µg/mL with Staphylococcus aureus [1] was found to be 12 mm. In the assay with Staphylococcus aureus [2], this compound had an MIC of 25 µg/mL (≈ 93.9 µM). The Ratio in the assay with Staphylococcus aureus [4] is 2.

These data come from ChEMBL document CHEMBL4002557, “Phenanthrenes from Juncus inflexus with Antimicrobial Activity against Methicillin-Resistant Staphylococcus aureus” (2016).
